Bioassay records from PubChem BioAssay.
FID counter – counter-screen for HCV NS3 helicase inhibitors: DNA intercalator displacement | inhibition, % at 7.9 µM | DNA fluorescent intercalator displacement, fluorescence | hit rate 0.17% among 290,000; in the data active means inhibition above about 37%;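 further: 0% = vehicle and 100% = reference compound; higher means more ethidium bromide displaced from hairpin DNA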
EBNA-1 inh – blocks EBNA-1 binding to DNA; AID 1950; hit rate 0.34% among 300,000; inhibition, % at 14.8 µM; EBNA-1 DNA binding, fluorescence polarization; in the data active means inhibition above about 28%
FGF22 binding – FGF22 (human) thermal shift binding. Q9HCT0. recombinant FGF22 thermal shift, SYPRO orange fluorescence; percent of sucrose octasulfate shift, DMSO zero. activity (Tm shift, normalised), % at 9.99 µM. hit rate 1.5% among 340,000. AID 651658;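 active means mean Tm shift, scaled 0 neutral to 100 positive control, at about 1.3% or above, every replicate too, limit read from the data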
Target sequence (Q9HCT0 whole entry, looked up): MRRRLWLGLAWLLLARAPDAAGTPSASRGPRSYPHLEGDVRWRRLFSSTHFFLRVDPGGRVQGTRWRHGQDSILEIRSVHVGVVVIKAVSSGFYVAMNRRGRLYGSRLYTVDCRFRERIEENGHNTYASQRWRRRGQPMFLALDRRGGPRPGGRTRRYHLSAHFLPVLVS
GRIN3A LBD mod – NR3A (human) ligand-binding domain modulation; hit rate 2.5% among 340,000; NR3A LBD differential scanning fluorimetry, Tm shift; 0% = protein alone, 100% = glycine-bound protein; Tm shift relative to glycine control, % at 25 µM;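 active means melting temperature shift of at least 10% of the positive control shift, at one fixed dose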
HCV NS3 hel inh – HCV NS3 helicase inhibition; NS3 helicase DNA unwinding, Cy5 molecular beacon fluorescence; inhibition, % at 10.9 µM; hit rate 0.56% among 290,000; AID 1800;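 active means inhibition above the mean of all tested compounds plus 3 SD, set per campaign, cut at about 35% in these data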;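 further: 0% = DMSO wells and 100% = thioflavine S control wells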
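Assay system – hepatitis C virus NS3 helicase domain fragment enzyme · Buffer or medium – MOPS pH 6.5, MgCl2, DTT, Tween20, BSA · Reagent – Cy5/quencher beacon DNA duplex and ATP to start · Compound – single 10.9 µM dose · Timing – 1 h at 25 °C · Technique – Cy5 beacon fluorescence read at start and 1 h · Measure – % inhibition of unwinding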
ZTA counter – blocks Epstein-Barr virus ZTA, an EBNA-1 counter-screen | hit rate 0.15% among 320,000 | ZTA-DNA binding, fluorescence polarization | P03206 | AID 2234 | inhibition, % at 11 µM; in the data active means inhibition above about 33%
Target sequence (P03206 whole entry, looked up): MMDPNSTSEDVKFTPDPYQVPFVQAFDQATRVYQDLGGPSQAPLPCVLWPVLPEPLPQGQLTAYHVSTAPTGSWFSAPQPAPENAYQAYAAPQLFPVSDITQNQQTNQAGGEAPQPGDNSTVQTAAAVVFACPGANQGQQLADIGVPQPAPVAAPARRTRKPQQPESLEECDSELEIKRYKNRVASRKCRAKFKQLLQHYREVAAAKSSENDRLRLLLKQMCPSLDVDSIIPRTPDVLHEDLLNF
Numbers without * were called inactive; . = no result shown. Compounds with a hit are over-represented: about 3.6% of the library has one in this group of screens.

SMILES | FID counter | EBNA-1 inh | FGF22 binding | GRIN3A LBD mod | HCV NS3 hel inh | ZTA counter
Oc1c(Br)cc(Br)cc1CNc1ccc(F)cc1 | -7 | -4 | 0 | 11* | 7 | 11
COc1ccc(C[C@@H]2CCc3cnnn3COC[C@H](CC(C)C)NC2=O)cc1 | . | . | 0 | . | . | .
CCCCCCCCCCCCCCCC[n+]1ccccc1 | . | . | 0 | -7 | . | .
N#Cc1ccc(NC(=O)Nc2ccc(Oc3ccc(NC(=O)Nc4ccc(C#N)cc4)cc3)cc2)cc1 | 1 | 0 | 0 | 32* | 9 | -26
CCC(=O)Nc1ccc(C(=O)CN2C(=O)NC3(CCOc4ccccc43)C2=O)cc1 (stereo unspecified) | . | . | 0 | 3 | . | -11
Cc1cccc(NC(=S)NCCc2c[nH]c3ccccc23)c1 | -5 | 1 | . | 28* | -6 | 12
COc1ccc(CN(C(=S)Nc2ccccc2)C2CC(=O)N(c3ccc(F)cc3)C2=O)cc1 (stereo unspecified) | -1 | -7 | . | 32* | -7 | -15
CCOC(=O)[C@@H]1[C@H]2COc3ccccc3[C@H]2N2C(=O)N(c3ccc(C)cc3)C(=O)[C@]12C | -34 | 5 | 0 | 5 | -12 | 4
Cc1c(NC(=O)Nc2ccc(Cl)c(Cl)c2)sc(=S)n1C | 3 | 0 | . | 22* | -10 | 21
CN(C)S(=O)(=O)c1ccc(NC(=O)CCNC(=O)c2ccc([N+](=O)[O-])cc2)cc1 | 16 | 2 | 43* | 0 | 0 | 5
CCCNC(=O)C[C@H]1C[C@@H]2c3cc(NS(=O)(=O)c4ccccc4)ccc3O[C@@H]2[C@@H](CO)O1 | . | . | 0 | . | . | .
O=C(Nc1ccccc1)Nc1nnc(SCc2ccc(Cl)cc2)s1 | 0 | 1 | 0 | 35* | 5 | -3
COc1ccc(/C=C/c2ccc3cccc(O)c3n2)cc1Br | -7 | 6 | 0 | 37* | 0 | 14
COc1ccc(CNC(=O)Nc2ccc(OC)cc2)cc1 | 3 | 3 | . | . | 5 | 4
O=C(NC1CCS(=O)(=O)C1)Oc1ccccc1 (stereo unspecified) | 3 | 9 | . | -1 | 0 | -13
Cc1ccc2nc(NC(=O)CSCC(=O)OCC(=O)c3ccc(Br)cc3)sc2c1 | -5 | 30* | . | 0 | 5 | 8
Cc1cccc(C)c1NS(=O)(=O)c1ccc(NC(=O)c2ccc(Cl)c([N+](=O)[O-])c2)cc1 | 5 | 0 | 0 | 19* | 0 | -17
COCC#Cc1cnc2c(c1)C(=O)N([C@H](C)CO)C[C@@H](C)[C@@H](CN(C)C(=O)c1ccc3c(c1)OCO3)O2 | . | . | 0 | . | . | .
O=[N+]([O-])c1ccc(/C=N/NC(=S)Nc2ccccc2)o1 | -2 | 4 | . | 0 | 15 | 8
O=C(O)c1ccccc1C(=O)NNc1ccc(Cl)cc1Cl | 0 | -6 | 44* | 1 | 2 | -10
N#Cc1ccccc1NC(=O)CSC1=Nc2ccccc2C2CC=NN12 (stereo unspecified) | -29 | -8 | 44* | 0 | 0 | 7
COC(=O)CC1Sc2ccccc2NC1=O (stereo unspecified) | 1 | 0 | . | 14* | -8 | -2
COc1ccc2nc(C)cc(SCC(=O)N/N=C/c3ccc(O)cc3O)c2c1 | -3 | 7 | . | 25* | -13 | 9
COc1ccc(Cl)cc1C(=O)NNC(=O)c1[nH]c(C)c(C(C)=O)c1C | . | . | 0 | 15* | . | .
CC(C)NC(=O)N(C)C[C@@H]1OCCCC[C@@H](C)Oc2ccc(NC(=O)C3CCCCC3)cc2C(=O)N([C@@H](C)CO)C[C@@H]1C | . | . | 0 | . | . | .
SMILES | FID counter | EBNA-1 inh | FGF22 binding | GRIN3A LBD mod | HCV NS3 hel inh | ZTA counter
Cc1noc(C)c1NC(=O)Nc1cccc2c1O[C@@H](CN(C)S(C)(=O)=O)[C@@H](C)CN([C@H](C)CO)C2=O | . | . | 0 | . | . | .
C[C@H]1CN([C@@H](C)CO)C(=O)c2cccc(NC(=O)Nc3ccc4c(c3)OCO4)c2O[C@@H]1CN(C)C(=O)NC1CCCCC1 | . | . | 1 | . | . | .
CCOC(=O)c1cc(-c2ccc3c(c2)OCCO3)n[nH]1 | 3 | 14 | 0 | -3 | 1 | 18
CCOC(=O)c1c2ccc(OCC(=O)NN)cc2n2ccccc12 | -8 | -1 | 43* | -1 | -3 | 13
COc1ccc(Cl)cc1NC(=O)c1cc(-c2ccc(C)cc2O)n[nH]1 | 0 | -6 | 0 | 12* | 5 | -18
CCOC(=O)c1c(NC(=O)CNCCO)sc(C)c1C | -3 | -21 | . | -4 | -7 | -2
C[C@H](CO)N1C[C@H](C)[C@H](CN(C)Cc2ccc(C(F)(F)F)cc2)Oc2c(NC(=O)c3nc4ccccc4s3)cccc2C1=O | . | . | 0 | . | . | .
N#C[C@@H]1[C@H](c2ccc(C3=CCCCC3)cc2)[C@H](CO)N1C(=O)c1ccccn1 | . | . | 0 | . | . | .
Cc1ccc(SCC(=O)Nc2cc([N+](=O)[O-])ccc2O)cc1 | 0 | 4 | 43* | 1 | 6 | 1
COCc1cc(/C=N\NC(=O)c2ccc(Cl)cc2)ccc1OC | -14 | -6 | . | 11* | 3 | 4
COC(c1ccccc1)c1nnc(CCC(=O)N2CCCCCCC2)o1 (stereo unspecified) | -20 | -12 | 44* | 2 | -1 | -4
Cc1cccc(Nc2nc(-c3ccncc3)cs2)c1 | 0 | 10 | 1 | 6 | 4 | -14
CCCC#Cc1cnc2c(c1)C(=O)N([C@H](C)CO)C[C@H](C)[C@H](CN(C)C(=O)NCCC)O2 | . | . | 0 | . | . | .
CCOc1cc(/C=N/NC(=O)c2nnn(-c3nonc3N)c2C)ccc1OCc1cccc(F)c1 | 1 | 4 | 0 | 26* | 1 | 18
COc1ccc(N(C(=O)c2cnsn2)C(C(=O)NC2CCCCC2)c2ccncc2)cc1 (stereo unspecified) | -9 | 4 | 43* | -1 | 12 | -9
Cc1cc(/C=C(\C#N)c2nc3ccccc3[nH]2)c(C)n1C | 1 | -5 | . | -13 | 0 | 0
O=C(NC(=S)Nc1ccccn1)c1ccc([N+](=O)[O-])cc1 | -3 | 7 | . | 11* | 2 | -5
O=C(CCN1C(=O)NC2(CCCC2)C1=O)Nc1ccc(-c2nc3ccccc3s2)cc1 | . | . | . | 26* | . | -11
COc1ccc(NC(=S)NC(NC(=O)c2cccc(Cl)c2)C(Cl)(Cl)Cl)c([N+](=O)[O-])c1 (stereo unspecified) | 18 | 1 | . | 13* | 7 | -7
CC(C)CC#Cc1ccc2c(c1)O[C@@H](CN(C)C(=O)Cc1ccccn1)[C@H](C)CN([C@H](C)CO)S2(=O)=O | . | . | -1 | . | . | .
CS(=O)(=O)c1ccc(Cl)c(NC(=O)Cc2c(Cl)cccc2Cl)c1 | -3 | -2 | 0 | -2 | 11 | -25
CCCCCc1ccc(OCCOCCn2c[n+](C)c3ccccc32)c(CCCCC)c1 | 37* | . | . | -3 | -63 | .
COC(=O)[C@]1(Cc2ccccc2)N[C@H](CN(C)S(=O)(=O)c2ccc(C(C)(C)C)cc2)[C@@H]2C(=O)N(C)C(=O)[C@@H]21 | . | . | 0 | 15* | . | .
O=C(Nc1ccc(F)cc1)Nc1ccc2c(c1)[C@@H]1C[C@H](CC(=O)N3CCOCC3)O[C@H](CO)[C@@H]1O2 | . | . | 0 | . | . | .
